ATG4B inh: ATG4B (human) cysteine protease inhibition | ATG4B cleavage of LC3-PLA2, NBD-HPC fluorescence, 1 h | Q9Y4P1 | AID 504462 | inhibition, % at 8.33 µM | 0.51% of 340,000 active; in the data active = inhibition above about 40%
Target sequence (Q9Y4P1 whole entry, looked up): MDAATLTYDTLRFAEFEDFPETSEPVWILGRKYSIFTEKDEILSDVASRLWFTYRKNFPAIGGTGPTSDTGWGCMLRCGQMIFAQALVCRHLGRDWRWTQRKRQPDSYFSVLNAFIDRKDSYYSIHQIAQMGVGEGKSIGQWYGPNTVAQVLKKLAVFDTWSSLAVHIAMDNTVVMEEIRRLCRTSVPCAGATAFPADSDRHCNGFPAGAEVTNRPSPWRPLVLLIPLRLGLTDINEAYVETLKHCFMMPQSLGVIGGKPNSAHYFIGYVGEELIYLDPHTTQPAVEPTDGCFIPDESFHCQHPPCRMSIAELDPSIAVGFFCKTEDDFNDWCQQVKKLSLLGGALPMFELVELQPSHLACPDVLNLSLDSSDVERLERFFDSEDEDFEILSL
MC4R ag barr: activates human MC4R beta-arrestin recruitment; U2OS MC4R beta-arrestin complementation, luminescence; percent of melanotan II response, DMSO zero; activation, % at 8.9 µM; AID 540308; P32245; 0.98% of 360,000 active;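 active = activation above a per-plate cutoff, the mean activation of sample wells on that plate plus 3 SD, cut at about 8% in these data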
Target sequence (P32245 whole entry, looked up): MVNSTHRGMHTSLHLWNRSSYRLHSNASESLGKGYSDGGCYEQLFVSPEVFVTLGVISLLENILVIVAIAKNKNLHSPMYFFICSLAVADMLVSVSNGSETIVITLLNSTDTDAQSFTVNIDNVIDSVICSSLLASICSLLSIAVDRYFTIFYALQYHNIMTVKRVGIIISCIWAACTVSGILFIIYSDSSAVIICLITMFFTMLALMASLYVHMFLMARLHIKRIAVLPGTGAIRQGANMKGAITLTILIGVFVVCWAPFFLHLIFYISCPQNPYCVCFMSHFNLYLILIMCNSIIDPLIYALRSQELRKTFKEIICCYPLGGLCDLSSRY
MPTP inh: blocks calcium-induced mitochondrial swelling. isolated mouse mitochondria, Ca2+ swelling absorbance, 30 min. inhibition, % at 10 µM. 1.4% of 360,000 active. AID 602449;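 active = inhibition of 50% or more, scaled per plate between neutral and stimulator controls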
MC4R antag cAMP: blocks human MC4R cAMP signaling; P32245; MC4R-expressing cells, MTII-stimulated cAMP, LANCE TR-FRET; inhibition, % at 6.5 µM; 0.48% of 360,000 active; AID 540295;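 active = inhibition above its plate's cutoff, the mean of tested wells on that plate plus 3 SD, cut at about 29% in these data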
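Material – human MC4R-expressing U2OS cells · Repeats – no replicates · Detection – TR-FRET with Eu-cAMP and labeled anti-cAMP, 671 nm · Times – compound 30 min, challenge 1 h, detection 1 h · Compound – single nominal compound dose of 6.5 µM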
SMARCA2 activ: SMARCA2 function activation, primary screen | activation, % at 9.1 µM | MG213 cells, MMTV-luciferase reporter, dexamethasone, overnight | 1% of 370,000 active; in the data active = activation above about 7.8%
cAMP nonselect: U2OS forskolin cAMP inhibition counter-screen. shares compounds with MC4R antag cAMP. parental U2OS, LANCE TR-FRET. inhibition, % at 6.5 µM. 26% of 1,600 active. AID 602193;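 active = mean inhibition over triplicates above the low-control well mean plus 3 SD, set per campaign, cut at about 13% in these data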;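 note: signal is single emission at 671 nm which falls as cellular cAMP rises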
MC4R antag conf: human MC4R cAMP antagonism confirmation | inhibition, % at 6.5 µM | 27% of 1,600 active | shares compounds with MC4R antag cAMP | MC4R-expressing cells, MTII-stimulated cAMP, TR-FRET; in the data active = inhibition above about 29%
Large screens that a line does not name were inactive (follow-up assays come after a bar, where shown); ! = not active in a repeat. In the library only some 4.1% were active in any assay of this set; here they are far more common.

CC(=O)c1ccc(-n2c(CCC(=O)O)ccc2-c2ccc(C)cc2)cc1	MC4R antag cAMP 30 (no result: SMARCA2 activ) | cAMP nonselect inactive | MC4R antag conf inactive
CC(C)C[C@H](N)c1nnc(S(=O)(=O)Cc2ccc(F)cc2)o1	MC4R antag cAMP 43 (no result: SMARCA2 activ) | cAMP nonselect 23 | MC4R antag conf 36
Cc1cccc(C(=O)Nc2nnc(S(=O)(=O)N3CCC(C)CC3)s2)c1	MC4R antag cAMP 50 | cAMP nonselect inactive | MC4R antag conf inactive
O=S(=O)(c1ccccc1)N1CCN(c2nnc(-c3ccccc3)c3ccccc23)CC1	MC4R antag cAMP 30 | cAMP nonselect inactive | MC4R antag conf inactive
CCN(CC)S(=O)(=O)c1ccc(NC(=O)COC(=O)c2cc(S(=O)(=O)Nc3ccc(OC)cc3)ccc2O)cc1	MC4R antag cAMP 32.3 | cAMP nonselect inactive | MC4R antag conf inactive
COc1ccc(-c2c3c(nc4sc5c(Cl)nc(C)nc5c24)CCC3)cc1	MC4R antag cAMP 40.7 (no result: SMARCA2 activ) | cAMP nonselect 40.5 | MC4R antag conf 63.7
CC[C@H](CCC(=O)N(c1ccccc1)c1ccccc1)C1CC1	none (no result: ATG4B inh, MC4R ag barr, MPTP inh, MC4R antag cAMP)
CCc1nc2ccc(C(=O)NCc3ccc4c(c3)OCO4)cn2c1N(CC)CCN(C)C	none (no result: ATG4B inh)
COc1ccc2c(=O)c(-c3cnn(-c4ccccc4)c3)c(C)oc2c1	none
COc1ccc(-c2c(C#N)c(N)nc3sc(C(=O)c4ccc(C)cc4)c(N)c23)cc1	none
COC(=O)C1=C(C)N(Cc2ccc(C(F)(F)F)cc2)C(=NCc2ccccc2)NC1c1cccc(C(F)(F)F)c1 (stereo not given)	none (no result: ATG4B inh, MC4R ag barr, MPTP inh, MC4R antag cAMP)
O=C(Nc1ccccc1Cl)OC1CC2CC1[C@H]1CCCCN1[C@H]2Cc1ccccc1 (stereo not given in full)	none (no result: ATG4B inh, MC4R ag barr, MPTP inh, MC4R antag cAMP)
O=C(c1ccc([N+](=O)[O-])cc1)N(Cc1ccc(Br)cc1)N1C(=O)CCCC1=O	MC4R ag barr 9.1, MC4R antag cAMP 44 | cAMP nonselect 17 | MC4R antag conf inactive
Cc1c(C(=O)NCCSCc2ccccc2)cccc1[N+](=O)[O-]	MC4R antag cAMP 35.1 | cAMP nonselect inactive | MC4R antag conf inactive
CN(C)CCCN1C(=O)C(O)=C(C(=O)c2cc3ccccc3o2)C1c1ccccn1 (stereo not given)	MC4R antag cAMP 33.0 | cAMP nonselect inactive | MC4R antag conf inactive
O=C(c1ccc(S(=O)(=O)N2CCCCC2)cc1)N(c1ccccn1)C1CCCCC1	MC4R antag cAMP 31.9 | cAMP nonselect inactive | MC4R antag conf inactive
CCOC(=O)c1ccc(NC(=O)N2CCN(c3ccccn3)CC2)cc1	none
CC(C)(C)OC(=O)NCCCCCNC(=O)c1[nH]cnc1C(=O)Nc1cc(Br)ccc1F	MC4R antag cAMP 33 (no result: ATG4B inh) | cAMP nonselect inactive | MC4R antag conf inactive
Cc1cccnc1NC(=O)CNC(=O)c1sc2ccccc2c1Cl	none
O=C(N/N=C/c1ccccn1)c1ccc(NC(=O)c2cccc([N+](=O)[O-])c2)cc1	none
Clc1ccc(OCCCCCN2CCCC2)c(Br)c1	MC4R antag cAMP 30 | cAMP nonselect inactive | MC4R antag conf inactive
COc1ccc(NC(=O)CC(C)C)c([N+](=O)[O-])c1	none
COc1ccccc1NC(=O)Cn1c(C)nc2c(sc(=S)n2Cc2ccco2)c1=O	none
O=C(COC(=O)CNS(=O)(=O)c1ccc(F)c(F)c1F)Nc1ccc(OC(F)F)cc1	MC4R antag cAMP 29 | cAMP nonselect inactive | MC4R antag conf inactive
CC[N+]1(C)CCC(O)(c2ccc(OC)cc2)C(C(=O)c2ccc(OC)cc2)C1 (stereo not given)	MC4R antag cAMP 28.7 | cAMP nonselect 17.0 | MC4R antag conf inactive
COc1cccc(CNC(=O)[C@H]2CCCN2C(=O)[C@H]2CCCN2C(=O)c2ccccc2C(F)(F)F)c1	none (no result: ATG4B inh, MC4R ag barr, MPTP inh, MC4R antag cAMP)
COc1ccc(OCC2CN(Cc3ccccc3)S(=O)(=O)CCO2)cc1 (stereo not given)	none (no result: ATG4B inh, MC4R ag barr, MPTP inh, MC4R antag cAMP)
CN1C(=O)CC(C(=O)Nc2ccccc2F)SC1=Nc1ccc2c(c1)OCO2 (stereo not given)	MC4R antag cAMP 33 | cAMP nonselect inactive | MC4R antag conf inactive
COc1ccc2c(C=Nc3c(C)n(C)n(-c4ccccc4)c3=O)c(O)n(Cc3ccco3)c(=O)c2c1	MC4R antag cAMP 37.0! | cAMP nonselect inactive | MC4R antag conf inactive
O=S1(=O)c2ccc(N3CCC[C@H]3CO)cc2OCCCN1C1CC1	none (no result: ATG4B inh, MC4R ag barr, MPTP inh, MC4R antag cAMP)
C=CC[C@H]1c2ccccc2[C@H]2N3N=Cc4ccccc4[C@H]3[C@H](CCCC)C(=O)N2N1C(=O)NCc1ccccc1	none (no result: ATG4B inh, MC4R ag barr, MPTP inh, MC4R antag cAMP)
O=C(Nc1ccccc1Cl)C1CCCN(S(=O)(=O)c2cccc3cccnc23)C1 (stereo not given)	none
N#C/C(=C\c1ccc(OC(F)F)cc1)C(=O)N1CCCCC1	MC4R antag cAMP 32 | cAMP nonselect inactive | MC4R antag conf inactive
N#Cc1c(NC(=O)C2CCCO2)sc2c1CCCCCC2 (stereo not given)	none
Clc1ccc(-c2cc(-c3nnc4sc(Cc5cccs5)nn34)[nH]n2)cc1	none (no result: ATG4B inh, MC4R ag barr, MPTP inh, MC4R antag cAMP)
CC(=O)c1sc(-c2ccccc2)cc1NS(=O)(=O)c1ccc(C)cc1	MC4R antag cAMP 35.5 | cAMP nonselect 32.4 | MC4R antag conf 56.9
C[C@@H]1COc2cc(Br)ccc2S(=O)(=O)N1Cc1cn(CCC2OCCO2)nn1	none (no result: ATG4B inh, MC4R ag barr, MPTP inh, MC4R antag cAMP)
COc1ccc(C(=O)CCN2CCC(C)CC2)cc1	MC4R antag cAMP 31 | cAMP nonselect inactive | MC4R antag conf inactive
Cc1ccc(N2C(=O)CC(N3CCN(c4ccccn4)CC3)C2=O)cc1 (stereo not given)	none
CN(C)C(=O)c1cn(-c2ccc(Cl)cc2)c(=O)c2ccccc12	MC4R antag cAMP 32 | cAMP nonselect inactive | MC4R antag conf inactive
CCn1c(C(=O)O)c(CC(=O)Nc2ccc(Br)cc2C)c2ccccc21	MC4R antag cAMP 29 | cAMP nonselect inactive | MC4R antag conf inactive
CN(/N=C/c1cc(Cl)cc(Cl)c1O)c1c(Cl)cccc1[N+](=O)[O-]	MC4R antag cAMP 30 | cAMP nonselect inactive | MC4R antag conf inactive
CCCn1c(NC(=O)c2ccccc2)nc(Cc2ccccc2)c1Cc1ccccc1	none (no result: ATG4B inh, MC4R ag barr, MPTP inh, MC4R antag cAMP)
COc1ccc(CN2CC(C(=O)NCCCN3CCCC(C)C3)CC2=O)cc1 (stereo not given)	MC4R antag cAMP 34 | cAMP nonselect inactive | MC4R antag conf inactive
C=CCn1c(=S)[nH]c2scc(-c3cccs3)c2c1=O	MC4R antag cAMP 51 | cAMP nonselect 17 | MC4R antag conf inactive
C=CCN(C(=O)CNS(=O)(=O)c1ccccc1)C(C(=O)NCCOC)c1cccnc1 (stereo not given)	MC4R antag cAMP 29.3 | cAMP nonselect inactive | MC4R antag conf inactive
CCN(c1ccccc1)S(=O)(=O)c1ccc(NC(=O)c2nc(S(C)(=O)=O)ncc2Cl)cc1	MC4R antag cAMP 60.0 (no result: SMARCA2 activ) | cAMP nonselect 23.6 | MC4R antag conf 46.1
CC[C@@H](CCCc1ccc(F)cc1)CN(Cc1ccc(OC)cc1)S(=O)(=O)c1ccc(C)cc1	none (no result: ATG4B inh, MC4R ag barr, MPTP inh, MC4R antag cAMP)
CCOC(=O)c1cnc2ccc(OCC)cc2c1N(C)Cc1ccccc1	MC4R antag cAMP 30 | cAMP nonselect inactive | MC4R antag conf 31

Compound activity (PubChem BioAssay)
